ABCG2 block: ABCG2 efflux pump inhibitors, primary screen, multiplex with ABCB1, IgMXP3 cells, flow cytometry; Broad substrate specificity ATP-binding cassette transporter ABCG2 (Homo sapiens), Q9UNQ0; JC-1 efflux; inhibition, % at 6.6 µM; 190,000 tested, 0.1% active; AID 1325, 2008;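 active means inhibition above 80%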
Target sequence (Q9UNQ0 whole entry, looked up): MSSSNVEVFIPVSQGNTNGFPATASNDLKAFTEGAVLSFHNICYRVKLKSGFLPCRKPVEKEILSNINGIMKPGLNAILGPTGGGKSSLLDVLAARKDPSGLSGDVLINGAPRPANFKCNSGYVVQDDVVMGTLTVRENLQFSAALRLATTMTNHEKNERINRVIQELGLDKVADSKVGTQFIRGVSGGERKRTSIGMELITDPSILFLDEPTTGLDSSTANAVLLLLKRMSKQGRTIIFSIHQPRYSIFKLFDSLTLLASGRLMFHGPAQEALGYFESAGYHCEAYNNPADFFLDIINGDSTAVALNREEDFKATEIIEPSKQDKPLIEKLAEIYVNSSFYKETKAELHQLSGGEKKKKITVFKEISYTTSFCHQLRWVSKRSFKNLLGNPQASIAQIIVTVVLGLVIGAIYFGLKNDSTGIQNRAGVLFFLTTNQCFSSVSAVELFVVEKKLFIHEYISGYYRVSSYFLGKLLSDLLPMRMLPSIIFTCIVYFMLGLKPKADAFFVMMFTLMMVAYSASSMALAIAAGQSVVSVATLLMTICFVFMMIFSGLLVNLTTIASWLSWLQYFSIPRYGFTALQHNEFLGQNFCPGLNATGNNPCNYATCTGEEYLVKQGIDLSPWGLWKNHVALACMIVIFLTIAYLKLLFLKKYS
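Test system: ABCG2 IgMXP3 and barcoded ABCB1 CCRF-Adr cell mix; Schedule: cells with compound and JC-1, 10 min at 25 °C, rotating, no wash; Technique: flow cytometry of retained JC-1 fluorescence; Measure: % inhibition of efflux relative to nicardipine and DMSO; Controls: nicardipine high and DMSO low controls.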
TNAP inh hiacc: human TNAP enzyme inhibitors, primary screen, biochemical, luminescent, high phosphate acceptor level, uHTS; purified TNAP, CDP-star luminescence, 1 M DEA; inhibition, % at 20 µM; 200,000 tested, 0.03% active; AID 1135, 2008;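 active means over 50% inhibition of tissue-nonspecific alkaline phosphatase at 20 µM in the single-dose screen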
PKD1 inh: inhibitors of human PKD1 kinase, biochemical, fluorescence polarization; PKD1 kinase fluorescence polarization assay; inhibition, % (concentration not given with the values); 200,000 tested, 0.056% active; AID 797, 2007; in the data active means inhibition above about 50%
TNAP inh no acc: human TNAP enzyme inhibitors, primary screen, biochemical, luminescent, no phosphate acceptor, uHTS | Alkaline phosphatase, tissue-nonspecific isozyme (Homo sapiens), P05186 | inhibition, % at 20 µM | 200,000 tested, 0.26% active | purified TNAP, CDP-star luminescence, 30 min;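 active means tissue-nonspecific alkaline phosphatase inhibition above about 50% at 20 µM in the single-dose screen, limit read from the data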
TNAP act hiacc: TNAP activators at high phosphate acceptor level, primary screen, biochemical, luminescence, uHTS; Alkaline phosphatase, tissue-nonspecific isozyme (Homo sapiens), P05186; purified TNAP, CDP-star luminescence, 1 M DEA, 30 min; active compounds read high; 0 = EDTA background, 1 = DMSO-only activity; activation factor at 20 µM; 200,000 tested, under 10 active; AID 1136, 2008;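 active means activation factor at least 2 at 20 µM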
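Control set: EDTA negative control, DMSO positive control / Assay system: human TNAP / Quantity: TNAP 1/800 final / Evaluation: TNAP activation factor scaled between EDTA and DMSO control wells / Measured by: luminescent substrate turnover signal / Compound dosing: one dose, 20 µM / Times: 30 min enzyme reaction at room temperature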
ABCB1 block: ABCB1 efflux pump inhibitors, primary screen, cell-based, multiplex, flow cytometry, ABCG2 counter-screen; AID 1326, 2008; 190,000 tested, 0.067% active; CCRF-Adr cells, JC-1 efflux; inhibition, % at 6.6 µM; in the data active means inhibition above about 40%;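 further: higher value means more JC-1 retained so stronger ABCB1 efflux block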
Of the large screens only hits and unclear results are named; the others gave an inactive call. Most compounds without a hit are left out; they make up all but 0.48% or so of the library.

COCCN(CC(=O)NC1CCCCC1)C(=O)CCCC(=O)Nc1ccccn1	none
CCOC(=O)C1C(=O)Nc2nc3ccccc3n2C1C(C)C (configuration not stated)	TNAP inh no acc 91.7
Fc1ccc(COc2ccccc2-c2ccnc3ncnn23)cc1	none
O/N=C\c1ccccc1Oc1ccc(F)cc1	none
S=c1[nH]nc(-c2ccco2)n1/N=C/c1ccccn1	none
COc1ccc(-c2nc(N)n[nH]2)cc1	TNAP inh no acc 62.6
O=C1c2c(O)cc(O)cc2O[C@H](c2ccc(O)c(O)c2)[C@@H]1O	TNAP inh no acc 70 (no result: PKD1 inh, ABCB1 block)
CCC(=O)NC(=S)NNC(=O)c1ccc(O)cc1	TNAP inh no acc 97.3
COc1ccc(-c2[nH]ncc2CNCCn2cccn2)c(F)c1	TNAP inh no acc 85.3
CCn1c(SCC(=O)Nc2sc3c(c2C#N)CCCC3)nnc1-c1ccco1	TNAP inh hiacc 53
O=C(Cc1ccc(F)cc1)N1CCC(N2CCC(C(=O)N3CCOCC3)CC2)CC1	none
Cc1cc(C)n(CCN(C)Cc2cn[nH]c2-c2ccc(F)cc2F)n1	none
S=c1[nH]nc(-c2ccco2)n1/N=C/c1ccc(Cl)c(Cl)c1	TNAP inh no acc 58
CCOC(=O)c1sc(=NC(=O)CCS(=O)(=O)c2ccccc2)n(C)c1C	PKD1 inh 91
Cc1ccc(Nc2ccc(C(F)(F)F)cc2[N+](=O)[O-])cc1	none
COc1ccc2nc(-n3c(O)c(C4=c5ccccc5=NC4=O)[nH]c3=S)sc2c1	TNAP inh hiacc 88
O=C(N/N=C/c1ccccc1)c1cc(-c2ccc3c(c2)OCO3)n[nH]1	TNAP inh no acc 66
Clc1ccccc1-c1nc(-c2ccccc2)n[nH]1	TNAP inh no acc 90.8
COC(=O)c1cc(-c2c[nH]c3ccccc23)n[nH]1	TNAP inh no acc 89.2
CCCSc1n[nH]c(NC(C)=O)n1	TNAP inh no acc 96
CCc1ccccc1NC(=O)CN(C)C(=O)CSc1nn(-c2ccc(F)cc2)c(=S)s1	none
O=C(Cc1ccccc1)N/N=C/c1ccc2c(c1)OCO2	none
COc1ccc(OC)c(C(=O)CSc2nc3ncccc3[nH]2)c1	TNAP inh no acc 63
COc1ccc(-c2[nH]ncc2C=O)cc1	TNAP inh no acc 70
C/C(=N\NC(=O)c1ccc([N+](=O)[O-])cc1)c1cc2ccccc2oc1=O	none
COCCNC(=O)C(c1ccncc1)N(Cc1ccccc1)C(=O)Cn1nnc2ccccc21 (configuration not stated)	none
CC(C)C1Oc2cc3oc(=O)ccc3cc2C1=O (configuration not stated)	none
COCCCNc1c2c3c(cccc3[nH]c1=O)C(=O)c1ccccc1-2	PKD1 inh 110
Cc1onc(-c2ccccc2)c1C(=O)Nc1ccc(S(=O)(=O)NC(C)(C)C)cc1	none
O=C1S/C(=C\c2ccc(N3CCOCC3)o2)C(=O)N1Cc1ccc(F)cc1	ABCG2 block 106.7
COc1ccc([N+](=O)[O-])cc1NS(=O)(=O)c1ccc(Cl)c(C(=O)Nc2sc3c(c2C#N)CCCCC3)c1	none
CSc1n[nH]c(NC(C)=O)n1	TNAP inh no acc 50
Nc1nc(Cl)cc(N2CCC(c3cc(-c4ccc(Cl)cc4Cl)n[nH]3)CC2)n1	TNAP inh no acc 56
O=C(O)c1n[nH]c2ccccc12	none
CC1=NN(c2ccccc2)C(=O)/C1=C/C=C/C=C/N(C)C	TNAP inh hiacc 55.1
COc1ccc(NC(=O)c2cccnc2Sc2ccccc2)c(OC)c1	none
C=C(C)CC(c1ccccc1)N(C(C)=O)c1ccco1 (configuration not stated)	none
Cc1noc(C)c1COc1ccc(C(=O)OCC(=O)Nc2c(C)n(C)n(-c3ccccc3)c2=O)cc1	none
COc1cc(/C=c2\sc3nc(-c4ccncc4)nn3c2=O)ccc1OC(C)=O	none
Cc1nc(N2CCCCC2)c(C#N)c(C)c1[N+](=O)[O-]	none

Screening data from PubChem.
